In ChEMBL document CHEMBL3351600, “Sulfur, selenium and tellurium pseudopeptides: synthesis and biological evaluation” (Bioorg Med Chem, 2014):

Assays:
[1] = Growth inhibition of human HCC2998 cells after 48 hrs; type: functional; conditions: HCC 2998, 48 h
Summary of the method: (§1)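 NCI-60 human tumour cell line panel screen run at the US National Cancer Institute under its standard cytotoxicity protocol. It covers leukaemia, NSCLC, colon, CNS, melanoma, ovarian, renal, prostate and breast lines. An initial single-dose test was followed by five-dose testing with 48 h compound exposure.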

[2] = Growth inhibition of human BT549 cells after 48 hrs; type: functional; conditions: BT-549, 48 h; summary of the method: as §1
MCF7 = assay: Growth inhibition of human MCF7 cells after 48 hrs; type: functional; conditions: MCF7, 48 h; summary of the method: as §1
Escherichia coli = assay: Antimicrobial activity against Escherichia coli tolC assessed as inhibition at 20 ug/6 mm disk after 1 to 2 days by agar diffusion assay; type: functional
Summary of the method: (§2)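 Standard agar diffusion: 6-mm paper disks loaded with 20 µg of compound were placed on inoculated plates. Inhibition-zone diameter (mm) was read after 1 and 2 days of growth.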

IGROV-1 = assay: Growth inhibition of human IGROV1 cells after 48 hrs; type: functional; conditions: IGROV-1, 48 h; summary of the method: as §1
SNB-75 = assay: Growth inhibition of human SNB75 cells after 48 hrs; type: functional; conditions: SNB-75, 48 h
Summary of the method: (§3)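 Run by the NCI 58-cell-line screen under its standard cytotoxicity protocol. Compounds were first tested at a single dose, then at five doses. Cells were exposed to compound for 48 h.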

KM12 = assay: Growth inhibition of human KM12 cells after 48 hrs; type: functional; conditions: KM12, 48 h; summary of the method: as §1
A-431 = assay: Cytotoxicity against human A431 cells assessed as cell viability after 24 hrs incubation by MTT assay; type: functional, cell-based; conditions: A-431, 24 h
Summary of the method: (§4)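 Cell lines came from DSMZ; primary human fibroblasts served as non-cancer controls. Cells were grown in medium with 10% FCS, seeded at 50,000 cells/ml, and grown 2 days at 37 °C, 10% CO2. Serial dilutions were then added for 24 h. MTT (final 0.5 mg/ml) was added for 2 h. Formazan was pelleted, PBS-washed, dissolved in isopropanol/0.4% HCl and read at 590 nm. Two parallel experiments were run. IC50 was taken as the concentration giving 50% of untreated-control absorbance.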

[3] = Growth inhibition of human OVCAR5 cells after 48 hrs; type: functional; conditions: OVCAR-5, 48 h; summary of the method: as §1
[4] = Growth inhibition of human SF295 cells after 48 hrs; type: functional; conditions: SF-295, 48 h; summary of the method: as §1
SK-MEL-5 = assay: Growth inhibition of human SK-MEL-5 cells after 48 hrs; type: functional; conditions: SK-MEL-5, 48 h; summary of the method: as §3
Candida albicans = assay: Antimicrobial activity against Candida albicans assessed as inhibition at 20 ug/6 mm disk after 1 to 2 days by agar diffusion assay; type: functional; summary of the method: as §2
NCI-H23 = assay: Growth inhibition of human NCI-H23 cells after 48 hrs; type: functional; conditions: NCI-H23, 48 h; summary of the method: as §1
SN12C = assay: Growth inhibition of human SN12C cells after 48 hrs; type: functional; summary of the method: as §3
A498 = assay: Growth inhibition of human A498 cells after 48 hrs; type: functional; conditions: A498, 48 h; summary of the method: as §1
SK-OV-3 = assay: Growth inhibition of human SKOV3 cells after 48 hrs; type: functional; conditions: SK-OV-3, 48 h; summary of the method: as §3
[5] = Growth inhibition of human EKVX cells after 48 hrs; type: functional; summary of the method: as §1
SNB-19 = assay: Growth inhibition of human SNB19 cells after 48 hrs; type: functional; conditions: SNB-19, 48 h; summary of the method: as §3
[6] = Growth inhibition of human OVCAR3 cells after 48 hrs; type: functional; conditions: OVCAR-3, 48 h; summary of the method: as §1
[7] = Growth inhibition of human MOLT4 cells after 48 hrs; type: functional; conditions: MOLT-4, 48 h; summary of the method: as §1
MDA-MB-468 = assay: Growth inhibition of human MDA-MB-468 cells after 48 hrs; type: functional; conditions: MDA-MB-468, 48 h; summary of the method: as §1
NCI-H226 = assay: Growth inhibition of human NCI-H226 cells after 48 hrs; type: functional; conditions: NCI-H226, 48 h; summary of the method: as §1
Pseudomonas aeruginosa = assay: Antimicrobial activity against Pseudomonas aeruginosa assessed as inhibition at 20 ug/6 mm disk after 1 to 2 days by agar diffusion assay; type: functional; summary of the method: as §2
DU-145 = assay: Growth inhibition of human DU145 cells after 48 hrs; type: functional; conditions: DU-145, 48 h; summary of the method: as §1
SF-268 = assay: Growth inhibition of human SF268 cells after 48 hrs; type: functional; conditions: SF-268, 48 h; summary of the method: as §1
[8] = Cytotoxicity against human fibroblasts assessed as cell viability after 24 hrs incubation by MTT assay; type: cell-based; conditions: Fibroblast; summary of the method: as §4
SK-MEL-2 = assay: Growth inhibition of human SK-MEL-2 cells after 48 hrs; type: functional; conditions: SK-MEL-2, 48 h; summary of the method: as §1
[9] = Growth inhibition of human OVCAR8 cells after 48 hrs; type: functional; conditions: OVCAR-8, 48 h; summary of the method: as §1
Staphylococcus aureus = assay: Antimicrobial activity against Staphylococcus aureus assessed as inhibition at 20 ug/6 mm disk after 1 to 2 days by agar diffusion assay; type: functional; summary of the method: as §2
SK-MEL-28 = assay: Growth inhibition of human SK-MEL-28 cells after 48 hrs; type: functional; conditions: SK-MEL-28, 48 h; summary of the method: as §1
NCI-H460 = assay: Growth inhibition of human NCI-H460 cells after 48 hrs; type: functional; conditions: NCI-H460, 48 h; summary of the method: as §1
[10] = read-out: pLC50 (the source's name) (converted)

Work on `COc1ccc(N(CC(=O)NCCC[Te]c2ccccc2)C(=O)c2ccccc2)cc1` yielded a GI50 [1] of 3.02 µM, a CC50 [1, 10] of 36.3 µM and a TGI ([1]; read-out: pTGI (converted)) of 8.13 µM. For the same compound, the GI50 [2] was 2.4 µM, the LC50 (concentration killing 50% of cells) [2] was > 100 µM and the TGI ([2]; read-out: pTGI (converted)) was 8.71 µM. The GI50 (MCF7) was 3.16 µM, the LC50 (concentration killing 50% of cells) (MCF7) was 75.9 µM and the TGI (MCF7; read-out: pTGI (converted)) was 10.7 µM. For the same compound, the “diameter of the inhibition zone (DIZ)” value (Escherichia coli) was 11 mm, the GI50 (IGROV-1) was 2.88 µM and the CC50 (IGROV-1; [10]) was 55 µM. The TGI (IGROV-1; read-out: pTGI (converted)) was 8.32 µM, the GI50 (SNB-75) was 2.57 µM and the CC50 (SNB-75; [10]) was 39.8 µM. For the same compound, the TGI (SNB-75; read-out: pTGI (converted)) was 9.55 µM, the GI50 (KM12) was 3.16 µM and the CC50 (KM12; [10]) was 46.8 µM. The TGI (KM12; read-out: pTGI (converted)) was 11.7 µM, the IC50 (A-431) was 5 µM and the GI50 [3] was 3.8 µM. It also gave an LC50 [3] of 52.5 µM, a TGI ([3]; read-out: pTGI (converted)) of 11.5 µM and a GI50 [4] of 1.7 µM. For the same compound, the CC50 [4, 10] was > 100 µM, the TGI ([4]; read-out: pTGI (converted)) was 8.13 µM and the GI50 (SK-MEL-5) was 2.4 µM. For the same compound, the CC50 (SK-MEL-5; [10]) was 24.5 µM, the TGI (SK-MEL-5; read-out: pTGI (converted)) was 6.03 µM and the “diameter of the inhibition zone (DIZ)” value (Candida albicans) was 0 mm. For the same compound, the GI50 (NCI-H23) was 3.16 µM, the CC50 (NCI-H23; [10]) was > 100 µM and the TGI (NCI-H23; read-out: pTGI (converted)) was 9.33 µM. The GI50 (SN12C) was 2.69 µM, the LC50 (SN12C) was > 100 µM and the TGI (SN12C; read-out: pTGI (converted)) was 8.51 µM. For the same compound, the GI50 (A498) was 2.19 µM, the LC50 (A498) was 25.1 µM and the TGI (A498; read-out: pTGI (converted)) was 5.37 µM. The Retention_time was 0.89 min, the GI50 (SK-OV-3) was 2.57 µM and the CC50 (SK-OV-3; [10]) was 35.5 µM. For the same compound, the TGI (SK-OV-3; read-out: pTGI (converted)) was 6.03 µM, the GI50 [5] was 4.07 µM and the CC50 [5, 10] was > 100 µM. The TGI ([5]; read-out: pTGI (converted)) was 5.25 µM, the GI50 (SNB-19) was 4.07 µM and the CC50 (SNB-19; [10]) was > 100 µM. The TGI (SNB-19; read-out: pTGI (converted)) was 58.9 µM, the GI50 [6] was 5.75 µM and the CC50 [6, 10] was 56.2 µM. The TGI ([6]; read-out: pTGI (converted)) was 20 µM, the GI50 [7] was 3.55 µM and the CC50 [7, 10] was > 100 µM. The TGI ([7]; read-out: pTGI (converted)) was 16.6 µM, the GI50 (MDA-MB-468) was 4.27 µM and the LC50 (MDA-MB-468) was 56.2 µM. The TGI (MDA-MB-468; read-out: pTGI (converted)) was 17.8 µM, the GI50 (NCI-H226) was 2.63 µM and the CC50 (NCI-H226; [10]) was 100 µM. The TGI (NCI-H226; read-out: pTGI (converted)) was 7.24 µM, the “diameter of the inhibition zone (DIZ)” value (Pseudomonas aeruginosa) was 9 mm and the GI50 (DU-145) was 3.89 µM. It also gave an LC50 (DU-145) of 64.6 µM, a TGI (DU-145; read-out: pTGI (converted)) of 13.8 µM and a GI50 (SF-268) of 3.16 µM. It also gave a CC50 (SF-268; [10]) of 66.1 µM, a TGI (SF-268; read-out: pTGI (converted)) of 10.7 µM and an IC50 [8] of 7.5 µM. For the same compound, the GI50 (SK-MEL-2) was 4.17 µM, the CC50 (SK-MEL-2; [10]) was > 100 µM and the TGI (SK-MEL-2; read-out: pTGI (converted)) was 15.1 µM. For the same compound, the GI50 [9] was 3.02 µM, the LC50 [9] was > 100 µM and the TGI ([9]; read-out: pTGI (converted)) was 8.13 µM. For the same compound, the “diameter of the inhibition zone (DIZ)” value (Staphylococcus aureus) was 12 mm, the GI50 (SK-MEL-28) was 4.17 µM and the CC50 (SK-MEL-28; [10]) was 45.7 µM. For the same compound, the TGI (SK-MEL-28; read-out: pTGI (converted)) was 15.5 µM, the GI50 (NCI-H460) was 0.537 µM and the CC50 (NCI-H460; [10]) was 8.71 µM. It also gave a TGI (NCI-H460; read-out: pTGI (converted)) of 2.4 µM.
